Assay results as given in ChEMBL document CHEMBL1124310, “Antiinflammatory 2,6-di-tert-butyl-4-(2-arylethenyl)phenols” (J Med Chem, 1989).

Legend:
Cyclooxygenase [1] = biological target: T1, Cyclooxygenase (Homo sapiens, UniProt P35354+P23219); assay: Inhibitory activity against Prostaglandin G/H synthase at 1 uM concentration; type: protein assay
Outline: (§1)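 Human platelets (10^7/0.5 mL) in Ca2+-free pH 7 phosphate buffer incubated with compound for 15 min at 37 °C with shaking. Prostaglandin-thromboxane band areas measured as % of total radioactivity. Inhibition = (1 − cmd/cntl) × 100; single determination run in duplicate; ANOVA, p<0.05.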

Cyclooxygenase [2] = biological target: T1, Cyclooxygenase; assay: Inhibitory activity against Prostaglandin G/H synthase at 10 uM concentration; type: protein assay; outline: as §1
[3] = biological target: T2, Polyunsaturated fatty acid 5-lipoxygenase (Homo sapiens) (UniProt P09917); assay: Inhibitory activity against 5-lipoxygenase at 1 uM concentration
T2 sequence (whole entry): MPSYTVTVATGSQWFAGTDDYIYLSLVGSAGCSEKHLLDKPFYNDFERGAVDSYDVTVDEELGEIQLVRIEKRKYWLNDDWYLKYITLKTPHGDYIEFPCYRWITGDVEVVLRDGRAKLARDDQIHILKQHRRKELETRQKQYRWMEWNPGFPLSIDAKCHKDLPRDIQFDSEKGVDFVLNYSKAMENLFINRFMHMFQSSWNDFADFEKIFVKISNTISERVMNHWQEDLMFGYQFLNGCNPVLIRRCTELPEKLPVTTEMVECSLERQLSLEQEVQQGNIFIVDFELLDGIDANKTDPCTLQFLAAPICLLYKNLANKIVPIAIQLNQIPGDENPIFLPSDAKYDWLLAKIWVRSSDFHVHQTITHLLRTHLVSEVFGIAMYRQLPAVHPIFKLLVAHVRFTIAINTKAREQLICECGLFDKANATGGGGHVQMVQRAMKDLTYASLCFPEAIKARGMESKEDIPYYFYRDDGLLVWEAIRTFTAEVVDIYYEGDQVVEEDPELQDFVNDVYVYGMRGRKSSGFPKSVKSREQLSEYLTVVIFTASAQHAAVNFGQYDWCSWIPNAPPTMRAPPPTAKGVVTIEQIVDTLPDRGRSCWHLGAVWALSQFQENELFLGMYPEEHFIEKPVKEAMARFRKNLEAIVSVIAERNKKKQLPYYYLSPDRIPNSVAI
Outline: (§2)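 Human peripheral blood leukocytes (5 × 10^6/0.5 mL) in pH 7.2 phosphate buffer with 0.6 mM Ca2+ and 1.0 mM Mg2+ incubated with compound for 15 min at 37 °C with shaking. 5-HETE band area measured as % of total radioactivity. Inhibition = (1 − cmd/cntl) × 100; single determination in duplicate; ANOVA, p<0.05.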

[4] = biological target: T2, Polyunsaturated fatty acid 5-lipoxygenase (Homo sapiens); assay: Inhibitory activity against lipoxygenase (LO) at 10 uM concentration; outline: as §2
Rattus norvegicus [5] = assay: Inhibitory activity against developing adjuvant-induced arthritis (Dev AA) in rat at 50 mg/kg concentration; type: functional
Rattus norvegicus [6] = assay: Inhibitory activity against developing adjuvant-induced arthritis (Dev AA) in rat at 25 mg/kg concentration; type: functional
[7] = biological target: T2, Polyunsaturated fatty acid 5-lipoxygenase (Homo sapiens); assay: Inhibitory activity against lipoxygenase (LO) at 1 uM concentration; outline: as §2
[8] = biological target: T2, Polyunsaturated fatty acid 5-lipoxygenase (Homo sapiens); assay: Inhibitory activity against 5-lipoxygenase at 10 uM concentration; outline: as §2
Rattus norvegicus [9] = assay: Inhibitory activity against developing adjuvant-induced arthritis (Dev AA) in rat at 5 mg/kg concentration; type: functional
Rattus norvegicus [10] = species: Rattus norvegicus; assay: Effective dose of compound to inhibit established adjuvant arthritis (EstAA) in rat; type: functional
Outline: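 Arthritis induced in male Lewis rats with Mycobacterium butyricum adjuvant in the right hind footpad. Rats with arthritis established by day 14 after injection were selected, then dosed orally for 14 days. Noninjected paw volume measured by mercury displacement. % inhibition versus untreated arthritic controls.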

Rattus norvegicus [11] = species: Rattus norvegicus; assay: Effective dose of compound to inhibit adjuvant-induced arthritis (Dev AA) in rat; type: functional
Rattus norvegicus [12] = assay: Effective dose of compound to inhibit carrageenan induced paw edema in rat was determined; type: functional
Outline: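 Male CD rats (150 ± 10 g), 10 per group. Compound or vehicle (1% acacia in water) given orally 1 h before subplantar injection of 0.1 mL 1% carrageenan in saline into the right hind paw. Paw volume measured by mercury displacement before dosing and 3 h after carrageenan; the difference is the edema volume.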

Rattus norvegicus [13] = assay: Inhibitory activity against developing adjuvant-induced arthritis (Dev AA) in rat at 5 mg/kg concentration; decrease in paw volume statistically significant compared to control.; type: functional
Rattus norvegicus [14] = species: Rattus norvegicus; assay: Dose of compound to produce a 50% ulcerogenic response in rats was determined; type: functional
Outline: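 Ulcerogenic dose: value taken as the dose giving 50% response on a graded scale, 0% = no ulcers or redness in stomach or intestines, 100% = major lesions in both stomach and intestines. Method follows a cited procedure.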

Rattus norvegicus [15] = species: Rattus norvegicus; assay: Effective dose of compound to inhibit acetic acid induced writhing in rat was determined; type: functional
[16] = biological target: T2, Polyunsaturated fatty acid 5-lipoxygenase (Homo sapiens); assay: Inhibitory activity against lipoxygenase (LO) at 1 uM concentration; % inhibition not statistically different from control; outline: as §2
Cyclooxygenase [17] = biological target: T1, Cyclooxygenase; assay: Inhibitory activity against Prostaglandin G/H synthase from human platelets was determined

Row | inhibition (Cyclooxygenase [1]) [%] | inhibition (Cyclooxygenase [2]) [%] | inhibition [3] [%] | inhibition [4] [%] | inhibition [7] [%] | inhibition [8] [%] | SMILES | inhibition in vivo at 50 mg/kg (Rattus norvegicus [5]) [%] | further results
1 | 72 | 83 | 10 | 59 | – | – | CC(C)(C)c1cc(C(=O)/C=C/c2cccs2)cc(C(C)(C)C)c1O | 0 | –
2 | – | – | – | 81 | 29 | – | CC(C)(C)c1cc(/C=C/c2cccnc2)ccc1O | – | inhibition in vivo at 25 mg/kg (Rattus norvegicus [6]): 3%
3 | – | – | – | 12 | 18 | – | COc1ccc(/C=C/c2cc(C(C)(C)C)c(O)c(C(C)(C)C)c2)cc1 | 0 | –
4 | 44 | 75 | 39 | – | – | 84 | CC(C)(C)c1cc(/C=C/C(=O)c2cccs2)cc(C(C)(C)C)c1O | 8 | –
5 | – | – | – | 63 | 13 | – | CC(C)(C)c1cc(CCc2cccnc2)cc(C(C)(C)C)c1O | – | inhibition in vivo at 25 mg/kg (Rattus norvegicus [6]): 3%
6 | 31 | 66 | 6 | – | – | 16 | CC(C)(C)c1cc(/C=C/c2ccc(Cl)cc2)cc(C(C)(C)C)c1O | 42 | –
7 | 56 | 80 | 53 | 91 | – | – | CC(C)(C)c1cc(/C=C/C(=O)c2ccsc2)cc(C(C)(C)C)c1O | 0 | –
8 | 54 | 78 | 23 | – | – | 83 | CCOC(=O)/C(=C\c1cc(C(C)(C)C)c(O)c(C(C)(C)C)c1)c1cccnc1 | 24 | –
9 | 9 | 18 | 19 | 22 | – | – | CC(C)(C)c1cc(/C=C/c2cccc(C(F)(F)F)c2)cc(C(C)(C)C)c1O | 0 | –
10 | – | – | – | 28 | 19 | – | CC(C)(C)c1cc(/C=C/c2ccc(Cl)s2)cc(C(C)(C)C)c1O | 45 | –
11 | – | – | – | 82 | 17 | – | CC(C)(C)c1cc(C(=O)c2cccs2)cc(C(C)(C)C)c1O [PRIFELONE] | – | inhibition in vivo at 5 mg/kg (Rattus norvegicus [9]): 24%; inhibition in vivo at 25 mg/kg (Rattus norvegicus [6]): 96%
12 | – | – | – | 87 | 73 | – | CC(C)c1cc(/C=C/c2cccnc2)cc(C(C)C)c1O | – | inhibition in vivo at 25 mg/kg (Rattus norvegicus [6]): 17%
13 | – | – | – | 20 | 12 | – | COc1ccc(/C=C/c2cc(C(C)(C)C)c(O)c(C(C)(C)C)c2)cc1OC | 26 | –
14 | 21 | 53 | 10 | – | – | – | CC(C)(C)c1cc(/C=C/c2ccccc2C(=O)O)cc(C(C)(C)C)c1O | – | –
15 | – | – | – | – | 10 | – | CCC(C)(C)c1cc(/C=C/c2cccs2)cc(C(C)(C)CC)c1O | – | inhibition in vivo at 25 mg/kg (Rattus norvegicus [6]): 40%
16 | – | – | – | 88 | 34 | – | CC(C)(C)c1cc(/C=C/c2ccccn2)cc(C(C)(C)C)c1O | 74 | inhibition in vivo at 5 mg/kg (Rattus norvegicus [9]): 36%

Row | inhibition (Cyclooxygenase [1]) [%] | inhibition (Cyclooxygenase [2]) [%] | inhibition [3] [%] | inhibition [4] [%] | inhibition [7] [%] | inhibition [8] [%] | SMILES | inhibition in vivo at 50 mg/kg (Rattus norvegicus [5]) [%] | further results
17 | – | – | – | 81 | 9 | – | CC(C)(C)c1cc(/C=C/c2ccsc2)cc(C(C)(C)C)c1O | 62 | inhibition in vivo at 5 mg/kg (Rattus norvegicus [9]): 31%
18 | 73 | 83 | 16 | – | – | 69 | CC(C)(C)c1cc(C(=O)/C=C/c2ccsc2)cc(C(C)(C)C)c1O | 13 | –
19 | – | – | – | – | 82 | – | CC(C)c1cc(/C=C/c2cccs2)cc(C(C)C)c1O | – | –
20 | – | – | – | 6 | – | – | CC(C)(C)c1cc(/C=C/c2ccncc2)cc(C(C)(C)C)c1O | 0 | –
21 | 52 | 70 | 23 | – | – | 46 | CC(C)(C)c1cc(/C=C/c2ccc(F)cc2)cc(C(C)(C)C)c1O | 58 | –
22 | – | – | 34 | – | – | 67 | CC(C)(C)c1cc(/C=C2\CCOC2=O)cc(C(C)(C)C)c1O | – | inhibition in vivo at 5 mg/kg (Rattus norvegicus [9]): 39%; inhibition in vivo at 25 mg/kg (Rattus norvegicus [6]): 63%
23 | 28 | 5 | – | – | – | 41 | Oc1ccc(/C=C/c2cccnc2)cc1 | – | –
24 | – | – | – | – | 27 | – | CCC(C)(C)c1cc(/C=C/c2cccnc2)cc(C(C)(C)CC)c1O | – | inhibition in vivo at 25 mg/kg (Rattus norvegicus [6]): 50%
25 | 24 | 73 | 21 | – | – | 59 | CC(C)(C)c1cc(/C=C/c2ccc[n+]([O-])c2)cc(C(C)(C)C)c1O | – | inhibition in vivo at 25 mg/kg (Rattus norvegicus [6]): 26%
26 | – | – | – | 85 | 75 | – | Cc1cc(/C=C/c2cccnc2)cc(C(C)(C)C)c1O | – | inhibition in vivo at 25 mg/kg (Rattus norvegicus [6]): 22%
27 | – | – | – | 84 | 26 | – | CC(C)(C)c1cc(/C=C/c2cccnc2)cc(C(C)(C)C)c1O | 82 | ED50 (Rattus norvegicus [10]): 4 mg/kg; ED50 (Rattus norvegicus [11]): 2.1 mg/kg; ED50 (Rattus norvegicus [12]): 16.5 mg/kg; inhibition in vivo at 5 mg/kg (Rattus norvegicus [13]): 56%; UD50 (Rattus norvegicus [14]): 202 mg/kg; ED50 (Rattus norvegicus [15]): 3.9 mg/kg
28 | 34 | 79 | 12 | – | – | 14 | CC(C)(C)c1cc(/C=C/c2ccccc2)cc(C(C)(C)C)c1O | 42 | –
29 | -16 | -5 | 18 | – | – | 3 | CC(C)(C)c1cc(/C=C/c2ccc(Cl)c(Cl)c2)cc(C(C)(C)C)c1O | 10 | –
30 | – | – | – | 49 | – | – | CC(C)(C)c1cc(C/C=C/c2cccs2)cc(C(C)(C)C)c1O | – | inhibition [16]: 7%
31 | 12 | 52 | 6 | – | – | 27 | Cc1ccc(/C=C/c2cc(C(C)(C)C)c(O)c(C(C)(C)C)c2)cc1 | 97 | inhibition in vivo at 5 mg/kg (Rattus norvegicus [9]): 55%

Row | SMILES | inhibition (Cyclooxygenase [1]) [%] | inhibition (Cyclooxygenase [2]) [%] | inhibition [3] [%] | inhibition [4] [%] | inhibition [7] [%] | inhibition [8] [%] | inhibition in vivo at 50 mg/kg (Rattus norvegicus [5]) [%] | further results
32 | CC(C)(C)c1cc(/C=C/c2cccs2)cc(C(C)(C)C)c1O | – | – | – | 88 | 25 | – | 77 | IC50 (Cyclooxygenase [17]): 63 nM; inhibition in vivo at 5 mg/kg (Rattus norvegicus [13]): 57%
